Measurements taken from ChEMBL document CHEMBL3259739, “Synthesis and structure-activity relationship of trisubstituted thiazoles as Cdc7 kinase inhibitors” (Eur J Med Chem, 2014).

How the values were obtained:
[1] = biological target: T1, Myotonin-protein kinase (Homo sapiens) (UniProt Q09013); assay: Inhibition of DMPK (unknown origin) at 1 uM relative to control; values are per cent of control
T1 sequence (whole entry): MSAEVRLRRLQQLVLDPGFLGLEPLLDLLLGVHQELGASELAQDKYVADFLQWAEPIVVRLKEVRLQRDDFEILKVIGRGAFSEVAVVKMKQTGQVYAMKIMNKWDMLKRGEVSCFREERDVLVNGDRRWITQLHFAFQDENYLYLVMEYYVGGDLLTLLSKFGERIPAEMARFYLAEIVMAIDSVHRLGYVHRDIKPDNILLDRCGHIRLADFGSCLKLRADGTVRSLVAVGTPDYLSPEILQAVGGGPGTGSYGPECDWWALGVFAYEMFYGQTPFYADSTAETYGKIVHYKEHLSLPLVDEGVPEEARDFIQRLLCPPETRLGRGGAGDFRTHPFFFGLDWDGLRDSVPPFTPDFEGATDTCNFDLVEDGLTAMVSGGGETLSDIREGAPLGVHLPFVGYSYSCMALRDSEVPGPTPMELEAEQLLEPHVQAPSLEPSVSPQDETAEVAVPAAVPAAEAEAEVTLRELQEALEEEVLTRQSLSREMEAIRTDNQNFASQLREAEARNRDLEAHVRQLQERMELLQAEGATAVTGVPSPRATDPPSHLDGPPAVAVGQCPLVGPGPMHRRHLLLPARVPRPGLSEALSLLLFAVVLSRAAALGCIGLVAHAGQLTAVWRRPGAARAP

[2] = biological target: MAP kinase-interacting serine/threonine-protein kinase 1 (Homo sapiens) (UniProt Q9BUB5); assay: Inhibition of MKNK1 (unknown origin) at 1 uM relative to control; values are per cent of control
[3] = biological target: Ephrin type-A receptor 2 (Homo sapiens) (UniProt P29317); assay: Inhibition of EPHA2 (unknown origin) at 1 uM relative to control; values are per cent of control
[4] = biological target: Protein-tyrosine kinase 6 (Homo sapiens) (UniProt Q13882); assay: Inhibition of BRK (unknown origin) at 1 uM relative to control; values are per cent of control
[5] = biological target: Serine/threonine-protein kinase PLK1 (Homo sapiens) (UniProt P53350); assay: Inhibition of PLK1 (unknown origin) at 1 uM relative to control; settings: values are per cent of control
Outline: (§1)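 KinomeSCAN competitive binding panel of 100 kinases; compounds tested at 1 µM in duplicate; read-out is percent […] control.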

[6] = biological target: T2, Aurora kinase A (Homo sapiens) (UniProt O14965); assay: Inhibition of AURKA (unknown origin) at 1 uM relative to control; values are per cent of control
T2 sequence (whole entry): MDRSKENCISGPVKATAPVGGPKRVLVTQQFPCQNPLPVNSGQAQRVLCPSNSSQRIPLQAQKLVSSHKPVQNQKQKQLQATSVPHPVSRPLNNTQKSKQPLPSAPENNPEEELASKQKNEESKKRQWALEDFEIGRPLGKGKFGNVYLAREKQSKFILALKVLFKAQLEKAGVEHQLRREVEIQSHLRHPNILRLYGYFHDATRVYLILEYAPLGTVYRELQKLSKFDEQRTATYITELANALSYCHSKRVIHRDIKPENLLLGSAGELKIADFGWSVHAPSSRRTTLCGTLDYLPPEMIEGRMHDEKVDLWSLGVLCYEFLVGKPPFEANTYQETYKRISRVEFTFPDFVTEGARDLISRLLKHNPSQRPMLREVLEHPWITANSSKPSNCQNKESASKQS

[7] = biological target: Wee1-like protein kinase (Homo sapiens) (UniProt P30291); assay: Inhibition of WEE1 (unknown origin) at 1 uM relative to control; settings: values are per cent of control
Outline: as §1

[8] = biological target: T3, Phosphatidylinositol 4,5-bisphosphate 3-kinase catalytic subunit delta isoform (Homo sapiens) (UniProt O00329); assay: Inhibition of PIK3CD (unknown origin) at 1 uM relative to control; settings: values are per cent of control
T3 sequence (whole entry): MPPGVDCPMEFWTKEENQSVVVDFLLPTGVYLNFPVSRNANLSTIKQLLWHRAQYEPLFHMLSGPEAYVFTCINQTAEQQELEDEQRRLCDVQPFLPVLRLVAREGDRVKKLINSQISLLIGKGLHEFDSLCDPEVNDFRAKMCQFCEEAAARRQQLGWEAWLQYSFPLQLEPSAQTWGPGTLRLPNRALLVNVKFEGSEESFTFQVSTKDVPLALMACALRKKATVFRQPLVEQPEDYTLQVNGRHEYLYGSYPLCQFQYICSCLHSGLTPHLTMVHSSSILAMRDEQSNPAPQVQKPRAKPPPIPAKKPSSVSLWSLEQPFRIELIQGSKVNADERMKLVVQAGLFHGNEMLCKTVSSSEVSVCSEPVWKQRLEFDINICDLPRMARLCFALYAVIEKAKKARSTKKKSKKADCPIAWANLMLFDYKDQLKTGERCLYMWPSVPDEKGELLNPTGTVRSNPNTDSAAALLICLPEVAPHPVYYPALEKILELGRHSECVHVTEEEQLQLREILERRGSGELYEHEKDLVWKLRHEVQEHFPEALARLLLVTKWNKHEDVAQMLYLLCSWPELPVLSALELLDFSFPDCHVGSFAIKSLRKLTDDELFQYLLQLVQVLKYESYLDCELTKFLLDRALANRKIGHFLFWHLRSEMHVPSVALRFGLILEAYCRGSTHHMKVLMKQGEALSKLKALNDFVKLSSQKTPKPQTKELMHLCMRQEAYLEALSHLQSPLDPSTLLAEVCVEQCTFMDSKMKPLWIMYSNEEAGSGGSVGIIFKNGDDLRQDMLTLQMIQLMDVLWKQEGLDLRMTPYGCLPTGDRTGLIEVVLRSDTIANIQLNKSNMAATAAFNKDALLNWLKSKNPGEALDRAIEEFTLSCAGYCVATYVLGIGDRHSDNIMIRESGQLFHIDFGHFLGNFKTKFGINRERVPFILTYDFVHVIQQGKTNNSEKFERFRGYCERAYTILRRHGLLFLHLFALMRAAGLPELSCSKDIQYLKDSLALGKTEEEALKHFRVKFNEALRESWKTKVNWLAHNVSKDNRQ
Outline: as §1

[9] = biological target: Cyclin-dependent kinase 4/cyclin D1 (Homo sapiens, UniProt P11802); assay: Inhibition of CDK4/Cyclin-D1 (unknown origin) by homogeneous time-resolved fluorescence assay; format: protein-complex assay
Outline: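 Counter-screens by HTRF kinase assays: CDK1/Cyclin B and CDK4/Cyclin D1 in HTRF format, CDK9/Cyclin T1 with a 4eBP1 ULight substrate, and the CK2 tetramer with a TopoII ULight substrate.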

[10] = Inhibition of CK1gamma (unknown origin) by TR-FRET assay; set-up: species or system Homo sapiens
Outline: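 CK1 isoform inhibition measured in Lance TR-FRET kinase assays, reported as IC50.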

[11] = biological target: Serine/threonine-protein kinase pim-1 (Homo sapiens, UniProt P11309); assay: Inhibition of Pim1 (unknown origin) by homogeneous time-resolved fluorescence assay
Outline: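 Pim1 counter-screened biochemically with a homogeneous time-resolved fluorescence (HTRF) kinase assay.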

Wee1-like protein kinase (Homo sapiens), sequence (P30291 whole entry, looked up): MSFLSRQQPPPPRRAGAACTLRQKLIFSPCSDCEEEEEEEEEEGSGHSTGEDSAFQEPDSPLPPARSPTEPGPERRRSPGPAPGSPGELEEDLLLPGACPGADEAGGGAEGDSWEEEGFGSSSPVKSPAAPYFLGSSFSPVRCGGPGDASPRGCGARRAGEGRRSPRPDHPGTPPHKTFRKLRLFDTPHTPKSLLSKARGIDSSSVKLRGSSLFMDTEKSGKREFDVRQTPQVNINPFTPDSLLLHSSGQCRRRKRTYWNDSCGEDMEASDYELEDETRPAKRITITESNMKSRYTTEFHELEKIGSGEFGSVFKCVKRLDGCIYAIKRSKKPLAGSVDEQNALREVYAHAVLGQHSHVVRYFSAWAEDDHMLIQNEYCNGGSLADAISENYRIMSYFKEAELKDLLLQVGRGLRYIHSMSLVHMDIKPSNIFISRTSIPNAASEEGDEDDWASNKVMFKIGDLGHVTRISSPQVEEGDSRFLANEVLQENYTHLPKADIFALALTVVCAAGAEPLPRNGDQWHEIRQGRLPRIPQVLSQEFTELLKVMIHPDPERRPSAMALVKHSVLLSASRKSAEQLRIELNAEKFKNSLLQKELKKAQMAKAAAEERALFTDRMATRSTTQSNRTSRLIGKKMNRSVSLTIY
Serine/threonine-protein kinase PLK1 (Homo sapiens), sequence (P53350 whole entry): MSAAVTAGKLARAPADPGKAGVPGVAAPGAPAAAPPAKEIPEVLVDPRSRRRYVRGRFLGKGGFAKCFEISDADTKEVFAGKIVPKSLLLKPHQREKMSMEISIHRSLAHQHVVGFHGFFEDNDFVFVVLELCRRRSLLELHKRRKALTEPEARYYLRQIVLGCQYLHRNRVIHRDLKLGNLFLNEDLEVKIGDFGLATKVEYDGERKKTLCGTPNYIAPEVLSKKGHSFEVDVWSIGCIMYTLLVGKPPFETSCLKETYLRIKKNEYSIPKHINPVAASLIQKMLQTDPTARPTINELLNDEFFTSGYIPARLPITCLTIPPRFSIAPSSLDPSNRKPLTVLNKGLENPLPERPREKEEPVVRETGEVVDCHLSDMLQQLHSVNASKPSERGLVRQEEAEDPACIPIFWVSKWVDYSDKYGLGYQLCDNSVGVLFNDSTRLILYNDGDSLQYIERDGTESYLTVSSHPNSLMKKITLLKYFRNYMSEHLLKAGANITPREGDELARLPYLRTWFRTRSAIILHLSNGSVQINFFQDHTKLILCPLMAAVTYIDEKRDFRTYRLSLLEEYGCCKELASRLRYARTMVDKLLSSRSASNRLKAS
Ephrin type-A receptor 2 (Homo sapiens), sequence (P29317 whole entry): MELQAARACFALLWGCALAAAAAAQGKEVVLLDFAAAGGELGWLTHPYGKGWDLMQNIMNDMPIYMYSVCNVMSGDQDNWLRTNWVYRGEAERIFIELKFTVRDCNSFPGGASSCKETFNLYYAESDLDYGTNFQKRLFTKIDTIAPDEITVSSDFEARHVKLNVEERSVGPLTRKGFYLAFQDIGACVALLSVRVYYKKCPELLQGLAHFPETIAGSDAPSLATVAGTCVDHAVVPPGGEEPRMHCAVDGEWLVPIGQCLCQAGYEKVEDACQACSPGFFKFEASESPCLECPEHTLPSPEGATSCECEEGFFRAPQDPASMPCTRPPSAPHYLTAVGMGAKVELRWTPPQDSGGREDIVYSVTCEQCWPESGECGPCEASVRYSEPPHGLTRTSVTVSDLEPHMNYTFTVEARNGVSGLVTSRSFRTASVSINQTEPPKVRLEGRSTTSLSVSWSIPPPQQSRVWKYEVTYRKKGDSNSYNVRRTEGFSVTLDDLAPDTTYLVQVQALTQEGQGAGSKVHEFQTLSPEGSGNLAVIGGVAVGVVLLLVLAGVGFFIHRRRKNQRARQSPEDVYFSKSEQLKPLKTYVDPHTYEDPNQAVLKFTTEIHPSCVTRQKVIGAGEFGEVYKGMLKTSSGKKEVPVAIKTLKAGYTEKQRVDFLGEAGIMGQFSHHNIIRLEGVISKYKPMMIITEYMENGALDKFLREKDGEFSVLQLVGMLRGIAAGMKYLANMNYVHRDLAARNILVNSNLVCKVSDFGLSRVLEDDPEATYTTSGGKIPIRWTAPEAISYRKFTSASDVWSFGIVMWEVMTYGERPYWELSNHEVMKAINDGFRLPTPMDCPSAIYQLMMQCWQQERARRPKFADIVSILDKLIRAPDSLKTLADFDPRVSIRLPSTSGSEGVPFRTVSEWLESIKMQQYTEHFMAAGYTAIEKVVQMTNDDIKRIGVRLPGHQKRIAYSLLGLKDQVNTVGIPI
Protein-tyrosine kinase 6 (Homo sapiens), sequence (Q13882 whole entry, looked up): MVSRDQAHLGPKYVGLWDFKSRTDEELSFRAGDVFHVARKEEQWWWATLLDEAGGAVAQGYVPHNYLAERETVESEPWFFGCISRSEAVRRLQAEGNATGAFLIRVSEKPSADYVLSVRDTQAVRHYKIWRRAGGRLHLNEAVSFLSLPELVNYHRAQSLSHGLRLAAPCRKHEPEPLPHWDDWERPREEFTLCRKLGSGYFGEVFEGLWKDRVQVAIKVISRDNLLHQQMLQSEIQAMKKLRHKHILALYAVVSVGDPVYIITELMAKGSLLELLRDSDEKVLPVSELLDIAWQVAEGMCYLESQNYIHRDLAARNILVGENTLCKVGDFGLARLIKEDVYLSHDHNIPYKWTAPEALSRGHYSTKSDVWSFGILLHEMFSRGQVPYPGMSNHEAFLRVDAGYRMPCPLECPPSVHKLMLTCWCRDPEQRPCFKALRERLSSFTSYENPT
MAP kinase-interacting serine/threonine-protein kinase 1 (Homo sapiens), sequence (Q9BUB5 whole entry, looked up): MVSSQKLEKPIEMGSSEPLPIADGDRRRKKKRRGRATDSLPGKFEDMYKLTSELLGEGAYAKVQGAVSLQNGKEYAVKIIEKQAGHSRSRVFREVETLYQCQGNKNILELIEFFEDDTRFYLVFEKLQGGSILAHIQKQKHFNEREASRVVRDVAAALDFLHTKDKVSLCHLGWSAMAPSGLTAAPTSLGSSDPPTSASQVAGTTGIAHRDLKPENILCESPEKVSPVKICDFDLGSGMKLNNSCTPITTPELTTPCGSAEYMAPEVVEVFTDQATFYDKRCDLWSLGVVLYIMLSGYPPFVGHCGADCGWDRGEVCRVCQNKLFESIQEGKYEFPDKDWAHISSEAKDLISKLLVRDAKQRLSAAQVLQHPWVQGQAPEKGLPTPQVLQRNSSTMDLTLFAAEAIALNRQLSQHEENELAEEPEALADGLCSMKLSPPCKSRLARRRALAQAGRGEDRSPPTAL
Serine/threonine-protein kinase pim-1, sequence (P11309 whole entry): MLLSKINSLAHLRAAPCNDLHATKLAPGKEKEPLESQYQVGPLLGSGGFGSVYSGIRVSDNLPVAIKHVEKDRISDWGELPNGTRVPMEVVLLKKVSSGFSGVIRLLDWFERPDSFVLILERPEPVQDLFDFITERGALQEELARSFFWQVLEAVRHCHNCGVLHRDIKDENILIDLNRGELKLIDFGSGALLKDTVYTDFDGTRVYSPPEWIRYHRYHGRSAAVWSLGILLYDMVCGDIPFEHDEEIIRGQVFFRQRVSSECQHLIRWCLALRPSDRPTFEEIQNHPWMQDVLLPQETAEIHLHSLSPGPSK
Cyclin-dependent kinase 4/cyclin D1, sequence (P11802 whole entry): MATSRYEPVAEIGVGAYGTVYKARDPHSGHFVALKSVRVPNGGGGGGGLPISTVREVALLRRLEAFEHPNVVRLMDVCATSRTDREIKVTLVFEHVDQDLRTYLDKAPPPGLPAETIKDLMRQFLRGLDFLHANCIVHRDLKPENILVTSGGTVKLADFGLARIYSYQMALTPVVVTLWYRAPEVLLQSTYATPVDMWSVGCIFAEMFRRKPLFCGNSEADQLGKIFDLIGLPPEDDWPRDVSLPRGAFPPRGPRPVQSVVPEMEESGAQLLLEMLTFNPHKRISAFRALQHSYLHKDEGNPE
Cyclin-dependent kinase 4/cyclin D1, sequence (P24385 whole entry, further chain): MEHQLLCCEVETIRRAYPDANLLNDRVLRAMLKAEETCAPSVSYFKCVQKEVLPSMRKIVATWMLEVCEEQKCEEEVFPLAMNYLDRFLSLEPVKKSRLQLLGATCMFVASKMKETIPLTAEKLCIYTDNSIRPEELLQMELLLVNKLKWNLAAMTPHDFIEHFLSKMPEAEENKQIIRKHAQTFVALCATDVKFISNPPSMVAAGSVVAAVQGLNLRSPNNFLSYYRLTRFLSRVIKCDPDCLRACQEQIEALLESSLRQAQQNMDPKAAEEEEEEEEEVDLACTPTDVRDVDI

| Structure (SMILES) | residual activity [1] | residual activity [2] | residual activity [3] | residual activity [4] | residual binding, % of control [5] | residual activity [6] | residual binding, % of control [7] | residual binding, % of control [8] | IC50 [9] | IC50 [10] | IC50 [11] |
| --- | --- | --- | --- | --- | --- | --- | --- | --- | --- | --- | --- |
| CCOC(=O)c1sc(-c2ccncc2)nc1O | 88% | 100% | 78% | 94% | 100% | 100% | 73% | 97% | – | – | – |
| COc1ccc(-c2nc(-c3ccnc(N)n3)sc2C(N)=O)c(Cl)c1 | 50% | 55% | 80% | 80% | 88% | 55% | 94% | 55% | > 50 µM | 1.9 µM | > 1 µM |
| NC(=O)c1sc(-c2ccnc(N)n2)nc1-c1ccc(Cl)cc1Cl | 100% | 84% | 88% | 68% | 100% | 77% | 74% | 78% | > 50 µM | 0.76 µM | > 1 µM |
